Data as given in ChEMBL document CHEMBL4414649, “Microbial Transformation of Cycloastragenol and Astragenol by Endophytic Fungi Isolated from Astragalus Species” (J Nat Prod, 2019).

Legend:
[1] = molecular target: Telomerase reverse transcriptase (Homo sapiens) (UniProt O14746); assay: Activation of telomerase activity in human neonatal primary epidermal keratinocytes assessed as fold change at 0.1 to 30 nM after 24 hrs by PCR-based TRAP assay relative to untreated control
Procedure, shortened: (§1)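 HEKn cells from ATCC, grown in dermal basal cell medium with keratinocyte growth supplements. Seeded, medium refreshed next day, then treated 24 h the following day (0.1–30 nM; DMSO control). 2 × 10^5 harvested cells lysed on ice 30 min, lysate spun 16000g 20 min. Telomerase measured by TRAP PCR-ELISA, absorbance at 450 nm (reference ~690 nm). Fold activation versus DMSO-treated cells.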

[2] = molecular target: Telomerase reverse transcriptase (Homo sapiens) (UniProt O14746); assay: Activation of telomerase activity in human neonatal primary epidermal keratinocytes assessed as fold change at 2 nM after 24 hrs by PCR-based TRAP assay relative to untreated control; procedure, shortened: as §1
[3] = molecular target: Telomerase reverse transcriptase (Homo sapiens) (UniProt O14746); assay: Activation of telomerase activity in human neonatal primary epidermal keratinocytes assessed as fold change at 0.1 nM after 24 hrs by PCR-based TRAP assay relative to untreated control; procedure, shortened: as §1
[4] = molecular target: Telomerase reverse transcriptase (Homo sapiens) (UniProt O14746); assay: Activation of telomerase activity in human neonatal primary epidermal keratinocytes assessed as fold change at 0.5 nM after 24 hrs by PCR-based TRAP assay relative to untreated control; procedure, shortened: as §1

Telomerase reverse transcriptase (Homo sapiens), sequence (O14746 whole entry): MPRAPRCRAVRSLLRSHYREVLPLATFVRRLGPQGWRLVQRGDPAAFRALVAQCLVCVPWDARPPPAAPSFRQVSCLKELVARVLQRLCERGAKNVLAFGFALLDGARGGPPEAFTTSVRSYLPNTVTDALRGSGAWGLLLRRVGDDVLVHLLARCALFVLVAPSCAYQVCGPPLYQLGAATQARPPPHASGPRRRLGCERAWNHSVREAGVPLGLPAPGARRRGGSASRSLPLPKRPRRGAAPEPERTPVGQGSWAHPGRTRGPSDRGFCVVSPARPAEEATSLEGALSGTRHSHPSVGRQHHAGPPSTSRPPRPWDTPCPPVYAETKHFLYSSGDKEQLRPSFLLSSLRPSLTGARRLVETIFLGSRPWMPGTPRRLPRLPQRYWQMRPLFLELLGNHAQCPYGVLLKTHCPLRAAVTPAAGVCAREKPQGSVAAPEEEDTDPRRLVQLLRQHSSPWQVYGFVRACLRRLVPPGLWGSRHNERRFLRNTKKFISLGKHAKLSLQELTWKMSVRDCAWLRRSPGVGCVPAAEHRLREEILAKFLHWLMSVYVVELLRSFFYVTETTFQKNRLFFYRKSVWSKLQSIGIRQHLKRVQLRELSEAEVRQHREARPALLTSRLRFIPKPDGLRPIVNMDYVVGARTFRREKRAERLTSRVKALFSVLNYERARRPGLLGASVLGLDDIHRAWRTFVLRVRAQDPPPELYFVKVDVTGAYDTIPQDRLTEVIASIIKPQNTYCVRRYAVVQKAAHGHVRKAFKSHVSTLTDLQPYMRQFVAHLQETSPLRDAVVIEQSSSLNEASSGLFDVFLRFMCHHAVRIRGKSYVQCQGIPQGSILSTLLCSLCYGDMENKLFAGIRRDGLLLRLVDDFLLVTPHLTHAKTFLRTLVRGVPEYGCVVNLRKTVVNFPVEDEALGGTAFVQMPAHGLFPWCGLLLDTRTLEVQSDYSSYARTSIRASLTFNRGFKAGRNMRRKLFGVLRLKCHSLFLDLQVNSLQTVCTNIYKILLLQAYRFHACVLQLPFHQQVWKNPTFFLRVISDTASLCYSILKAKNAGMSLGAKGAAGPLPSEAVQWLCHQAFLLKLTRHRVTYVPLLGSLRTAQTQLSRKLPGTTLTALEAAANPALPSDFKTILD

Row | SMILES | fold change (FC) [1] | fold change (FC) [2] | fold change (FC) [3] | fold change (FC) [4]
1 | CC(C)(O)[C@@H]1CC[C@](C)([C@H]2[C@@H](O)C[C@@]3(C)[C@@H]4C[C@H](O)[C@H]5C(C)(C)[C@@H](O)CC[C@@]56C[C@@]46CC[C@]23C)O1 | 1.5 to 5.2 | 5.2 | 1.5 | 
2 | CC(C)(O)[C@@H]1CC[C@](C)([C@H]2[C@@H](O)C[C@@]3(CO)[C@@H]4C[C@H](O)[C@H]5C(C)(C)C(=O)CC[C@@]56C[C@@]46CC[C@]23C)O1 | 1.5 to 5.2 |  | 3.5 | 
3 | CC(C)(O)[C@@H]1CC[C@](C)([C@H]2[C@@H](O)C[C@@]3(C)[C@@H]4C[C@H](O)[C@H]5C(C)(C)[C@@H](O)CC[C@]5(C)C4=C[C@H](O)[C@]23C)O1 | 1.5 to 5.2 |  | 3.8 | 
4 | CC(C)(O)[C@@H]1CC[C@](C)([C@H]2[C@@H](O)C[C@@]3(C)[C@@H]4C[C@H](O)[C@H]5C(C)(C)C(=O)CC[C@@]56C[C@@]46[C@@H](O)C[C@]23C)O1 | 1.5 to 5.2 |  |  | 
5 | CC(C)(O)[C@@H]1CC[C@](C)([C@H]2[C@@H](O)C[C@@]3(C)[C@@H]4C[C@H](O)[C@H]5C(C)(C)[C@@H](O)CC[C@@]56C[C@@]46C[C@H](O)[C@]23C)O1 | 1.5 to 5.2 |  |  | 5
